Measurements from ChEMBL document CHEMBL4014357, “Structure-Based Design and Synthesis of Potent and Selective Matrix Metalloproteinase 13 Inhibitors” (J Med Chem, 2017).
Calls of active or inactive are those of the source. The calls are words filed in the database; no cut-off is given here.

How the values were obtained:
Caspase-5 (Homo sapiens) = Caspase-5 (Homo sapiens) (UniProt P51878); assay: Inhibition of caspase5 (unknown origin) at 1 uM relative to control
[1] = biological target: Angiotensin-converting enzyme (Homo sapiens) (UniProt P12821); assay: Inhibition of ACE (unknown origin) at 1 uM relative to control
[2] = biological target: Prothrombin (Homo sapiens) (UniProt P00734); assay: Inhibition of thrombin (unknown origin) at 1 uM relative to control
[3] = biological target: Procathepsin L (Homo sapiens) (UniProt P07711); assay: Inhibition of cathepsin-L (unknown origin) at 1 uM relative to control
[4] = biological target: Insulin-degrading enzyme (Homo sapiens) (UniProt P14735); assay: Inhibition of IDE (unknown origin) at 1 uM relative to control
[5] = biological target: Cathepsin K (Homo sapiens) (UniProt P43235); assay: Inhibition of cathepsin-K (unknown origin) at 1 uM relative to control
[6] = biological target: Urokinase-type plasminogen activator (Homo sapiens) (UniProt P00749); assay: Inhibition of uPA (unknown origin) at 1 uM relative to control
[7] = biological target: Disintegrin and metalloproteinase domain-containing protein 17 (Homo sapiens) (UniProt P78536); assay: Inhibition of TACE (unknown origin) at 1 uM relative to control
[8] = biological target: Matrilysin (Homo sapiens) (UniProt P09237); assay: Inhibition of MMP7 (unknown origin) at 1 uM relative to control
[9] = biological target: Cathepsin D (Homo sapiens) (UniProt P07339); assay: Inhibition of cathepsin-D (unknown origin) at 1 uM relative to control
Caspase-6 (Homo sapiens) = Caspase-6 (Homo sapiens) (UniProt P55212); assay: Inhibition of caspase6 (unknown origin) at 1 uM relative to control
[10] = biological target: Coagulation factor X (Homo sapiens) (UniProt P00742); assay: Inhibition of factor10a (unknown origin) at 1 uM relative to control
Furin (Homo sapiens) = Furin (Homo sapiens) (UniProt P09958); assay: Inhibition of furin (unknown origin) at 1 uM relative to control
Caspase-2 (Homo sapiens) = Caspase-2 (Homo sapiens) (UniProt P42575); assay: Inhibition of caspase2 (unknown origin) at 1 uM relative to control
[11] = biological target: Angiotensin-converting enzyme 2 (Homo sapiens) (UniProt Q9BYF1); assay: Inhibition of ACE2 (unknown origin) at 1 uM relative to control
[12] = biological target: Cathepsin S (Homo sapiens) (UniProt P25774); assay: Inhibition of cathepsin-S (unknown origin) at 1 uM relative to control
Caspase-3 (Homo sapiens) = Caspase-3 (Homo sapiens) (UniProt P42574); assay: Inhibition of caspase3 (unknown origin) at 1 uM relative to control
[13] = biological target: Disintegrin and metalloproteinase domain-containing protein 10 (Homo sapiens) (UniProt O14672); assay: Inhibition of ADAM10 (unknown origin) at 1 uM relative to control
[14] = biological target: Beta-secretase 1 (Homo sapiens) (UniProt P56817); assay: Inhibition of BACE1 (unknown origin) at 1 uM relative to control
Caspase-1 (Homo sapiens) = Caspase-1 (Homo sapiens) (UniProt P29466); assay: Inhibition of caspase1 (unknown origin) at 1 uM relative to control
[15] = biological target: Neprilysin (Homo sapiens) (UniProt P08473); assay: Inhibition of neprilysin (unknown origin) at 1 uM relative to control
Caspase-7 (Homo sapiens) = Caspase-7 (Homo sapiens) (UniProt P55210); assay: Inhibition of caspase7 (unknown origin) at 1 uM relative to control
[16] = biological target: T1, 72 kDa type IV collagenase (Homo sapiens, UniProt P08253); assay: Inhibition of recombinant human MMP2 expressed in mouse NSO cells using fTHP-15 as substrate preincubated for 30 mins followed by substrate addition measured immediately by fluorescence assay
[17] = biological target: Matrix metalloproteinase-9 (Homo sapiens, UniProt P14780); assay: Inhibition of MMP9 (unknown origin) using fTHP-15 as substrate preincubated for 30 mins followed by substrate addition measured immediately by fluorescence assay
Neutrophil collagenase [18] = biological target: T2, Neutrophil collagenase (Homo sapiens, UniProt P22894); assay: Inhibition of MMP8 (unknown origin) using fTHP-15 as substrate preincubated for 30 mins followed by substrate addition measured immediately by fluorescence assay
[19] = biological target: Matrix metalloproteinase-14 (Homo sapiens, UniProt P50281); assay: Inhibition of recombinant human MMP14 using fTHP-15 as substrate preincubated for 30 mins followed by substrate addition measured immediately by fluorescence assay
Collagenase 3 [20] = biological target: T3, Collagenase 3 (Homo sapiens, UniProt P45452); assay: Inhibition of full length recombinant human MMP13 expressed in mouse NSO cells using fTHP-15 as substrate preincubated for 30 mins followed by substrate addition measured immediately by fluorescence assay
Neutrophil collagenase [21] = biological target: T2, Neutrophil collagenase; assay: Inhibition of MMP8 (unknown origin) at 200 nM using fTHP-15 as substrate preincubated for 30 mins followed by substrate addition measured immediately by fluorescence assay
Method in brief: (§1)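 Each enzyme was activated per the supplier's protocol and diluted in EAB (50 mM Tris·HCl pH 7.5, 100 mM NaCl, 10 mM CaCl2, 0.05% Brij-35). Compound was tested at a single 200 nM and preincubated with enzyme for 30 min at 25 °C. Adding fTHP-15 started the reaction, with fluorescence read immediately. Inhibition was scored as percent substrate-to-product conversion after 30 min.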

[22] = biological target: T1, 72 kDa type IV collagenase; assay: Inhibition of recombinant human MMP2 expressed in mouse NSO cells at 200 nM using fTHP-15 as substrate preincubated for 30 mins followed by substrate addition measured immediately by fluorescence assay; method in brief: as §1
Collagenase 3 [23] = biological target: T3, Collagenase 3; assay: Inhibition of full length recombinant human MMP13 expressed in mouse NSO cells using varying levels of fTHP-15 as substrate preincubated for 30 mins followed by substrate addition measured immediately by Lineweaver-Burk plot analysis

Chain of Cathepsin S (Homo sapiens) (P25774 115-331 limits assumed): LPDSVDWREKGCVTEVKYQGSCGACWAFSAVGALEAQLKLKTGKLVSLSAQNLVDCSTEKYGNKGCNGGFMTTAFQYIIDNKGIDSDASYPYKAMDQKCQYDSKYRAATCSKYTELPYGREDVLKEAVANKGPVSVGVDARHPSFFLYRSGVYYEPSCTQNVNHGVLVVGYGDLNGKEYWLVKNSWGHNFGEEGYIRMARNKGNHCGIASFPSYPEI
Chain of Caspase-5 (Homo sapiens) (P51878 137-327 limits assumed): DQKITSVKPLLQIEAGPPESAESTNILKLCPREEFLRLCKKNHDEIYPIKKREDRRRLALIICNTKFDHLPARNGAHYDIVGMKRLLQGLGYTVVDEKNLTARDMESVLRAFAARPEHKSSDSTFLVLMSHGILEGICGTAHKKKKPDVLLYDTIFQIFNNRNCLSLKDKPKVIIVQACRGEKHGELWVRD
Chain of Caspase-5 (Homo sapiens) (P51878 347-434 limits assumed): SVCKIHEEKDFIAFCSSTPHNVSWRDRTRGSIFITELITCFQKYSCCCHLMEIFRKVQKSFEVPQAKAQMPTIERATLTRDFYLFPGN
Chain of Caspase-7 (Homo sapiens) (P55210 24-198 limits assumed): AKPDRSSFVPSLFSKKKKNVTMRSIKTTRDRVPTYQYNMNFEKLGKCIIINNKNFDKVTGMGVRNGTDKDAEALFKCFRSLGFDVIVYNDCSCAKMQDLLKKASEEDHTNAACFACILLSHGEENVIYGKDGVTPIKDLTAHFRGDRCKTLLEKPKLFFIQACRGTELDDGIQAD
Chain of Caspase-7 (Homo sapiens) (P55210 207-303 limits assumed): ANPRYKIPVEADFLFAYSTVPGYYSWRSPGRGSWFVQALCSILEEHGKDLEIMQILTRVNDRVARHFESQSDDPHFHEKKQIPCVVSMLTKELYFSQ
Chain of Neprilysin (Homo sapiens) (P08473 whole entry): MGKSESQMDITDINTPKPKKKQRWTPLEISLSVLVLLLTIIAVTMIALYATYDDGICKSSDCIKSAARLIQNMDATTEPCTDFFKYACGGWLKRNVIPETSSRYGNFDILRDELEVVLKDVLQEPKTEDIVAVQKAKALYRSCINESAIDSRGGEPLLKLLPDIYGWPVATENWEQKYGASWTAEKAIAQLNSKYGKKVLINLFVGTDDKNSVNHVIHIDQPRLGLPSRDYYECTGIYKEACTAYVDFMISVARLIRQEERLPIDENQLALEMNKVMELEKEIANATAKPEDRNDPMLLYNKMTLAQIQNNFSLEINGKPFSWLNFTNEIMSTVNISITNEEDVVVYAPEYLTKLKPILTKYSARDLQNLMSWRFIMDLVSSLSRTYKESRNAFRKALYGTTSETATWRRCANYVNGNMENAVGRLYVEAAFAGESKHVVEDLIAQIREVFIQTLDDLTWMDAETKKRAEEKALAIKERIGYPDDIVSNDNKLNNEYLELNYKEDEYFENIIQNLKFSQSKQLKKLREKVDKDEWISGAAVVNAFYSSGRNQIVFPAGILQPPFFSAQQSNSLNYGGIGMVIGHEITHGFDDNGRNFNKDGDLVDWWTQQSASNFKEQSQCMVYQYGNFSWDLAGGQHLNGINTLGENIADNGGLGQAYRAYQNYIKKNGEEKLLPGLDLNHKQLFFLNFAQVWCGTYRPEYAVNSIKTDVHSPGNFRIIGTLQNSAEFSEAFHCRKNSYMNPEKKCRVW
Chain of Angiotensin-converting enzyme (Homo sapiens) (P12821 whole entry): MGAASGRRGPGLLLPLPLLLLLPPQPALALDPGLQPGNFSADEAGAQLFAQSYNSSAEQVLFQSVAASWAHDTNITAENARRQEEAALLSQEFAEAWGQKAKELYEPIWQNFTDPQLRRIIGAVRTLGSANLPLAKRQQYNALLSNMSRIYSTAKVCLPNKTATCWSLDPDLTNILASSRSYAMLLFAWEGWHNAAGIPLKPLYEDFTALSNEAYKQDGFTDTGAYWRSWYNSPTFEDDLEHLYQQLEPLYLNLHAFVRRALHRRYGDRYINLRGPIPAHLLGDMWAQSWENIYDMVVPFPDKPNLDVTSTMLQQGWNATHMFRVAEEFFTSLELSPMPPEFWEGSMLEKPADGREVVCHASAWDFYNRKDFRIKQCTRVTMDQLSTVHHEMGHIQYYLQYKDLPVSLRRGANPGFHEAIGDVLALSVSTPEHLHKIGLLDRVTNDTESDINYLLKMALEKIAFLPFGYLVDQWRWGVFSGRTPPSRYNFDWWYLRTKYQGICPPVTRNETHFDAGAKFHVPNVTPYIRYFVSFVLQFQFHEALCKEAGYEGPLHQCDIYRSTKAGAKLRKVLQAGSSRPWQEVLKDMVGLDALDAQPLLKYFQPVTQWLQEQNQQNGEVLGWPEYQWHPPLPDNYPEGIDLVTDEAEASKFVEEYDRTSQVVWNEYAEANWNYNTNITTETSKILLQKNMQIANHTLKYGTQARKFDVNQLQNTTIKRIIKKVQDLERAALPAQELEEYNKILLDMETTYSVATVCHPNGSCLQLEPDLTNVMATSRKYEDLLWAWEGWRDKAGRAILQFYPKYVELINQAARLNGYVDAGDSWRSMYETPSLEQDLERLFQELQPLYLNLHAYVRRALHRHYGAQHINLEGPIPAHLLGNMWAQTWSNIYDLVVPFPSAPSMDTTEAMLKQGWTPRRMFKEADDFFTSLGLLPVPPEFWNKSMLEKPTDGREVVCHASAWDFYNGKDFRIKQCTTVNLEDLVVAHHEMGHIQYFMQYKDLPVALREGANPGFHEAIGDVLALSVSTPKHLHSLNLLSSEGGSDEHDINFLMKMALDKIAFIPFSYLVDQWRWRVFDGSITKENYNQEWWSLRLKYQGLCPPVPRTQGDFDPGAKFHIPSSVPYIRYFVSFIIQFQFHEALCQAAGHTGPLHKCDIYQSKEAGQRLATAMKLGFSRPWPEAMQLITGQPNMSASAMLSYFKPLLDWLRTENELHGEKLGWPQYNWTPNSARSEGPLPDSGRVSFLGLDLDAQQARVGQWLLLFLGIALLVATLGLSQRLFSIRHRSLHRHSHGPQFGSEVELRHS
Chain of Cathepsin D (Homo sapiens) (P07339 65-162 limits assumed): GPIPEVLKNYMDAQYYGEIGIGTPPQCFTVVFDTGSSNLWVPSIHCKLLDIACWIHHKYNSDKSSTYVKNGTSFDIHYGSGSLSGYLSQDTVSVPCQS
Chain of Cathepsin D (Homo sapiens) (P07339 169-412 limits assumed): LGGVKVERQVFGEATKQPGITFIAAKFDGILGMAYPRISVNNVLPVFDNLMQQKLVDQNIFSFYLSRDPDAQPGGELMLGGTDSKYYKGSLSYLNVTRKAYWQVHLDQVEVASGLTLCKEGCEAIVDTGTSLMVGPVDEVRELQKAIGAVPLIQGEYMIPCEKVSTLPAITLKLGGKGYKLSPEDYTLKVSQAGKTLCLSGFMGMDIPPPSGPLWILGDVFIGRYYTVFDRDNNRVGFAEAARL
Chain of Coagulation factor X (Homo sapiens) (P00742 41-179 limits assumed): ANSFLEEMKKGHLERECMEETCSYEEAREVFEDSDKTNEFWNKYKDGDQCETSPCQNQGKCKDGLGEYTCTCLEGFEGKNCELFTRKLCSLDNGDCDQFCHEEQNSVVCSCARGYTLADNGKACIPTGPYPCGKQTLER
Chain of Coagulation factor X (Homo sapiens) (P00742 235-488 limits assumed): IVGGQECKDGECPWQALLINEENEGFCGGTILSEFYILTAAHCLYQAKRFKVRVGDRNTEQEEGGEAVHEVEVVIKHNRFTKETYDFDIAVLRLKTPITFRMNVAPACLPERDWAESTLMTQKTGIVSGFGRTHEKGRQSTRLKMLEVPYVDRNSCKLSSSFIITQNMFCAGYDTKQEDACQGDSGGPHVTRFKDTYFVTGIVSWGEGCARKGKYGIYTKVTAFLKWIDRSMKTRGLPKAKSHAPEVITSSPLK
Chain of Caspase-2 (Homo sapiens) (P42575 170-325 limits assumed): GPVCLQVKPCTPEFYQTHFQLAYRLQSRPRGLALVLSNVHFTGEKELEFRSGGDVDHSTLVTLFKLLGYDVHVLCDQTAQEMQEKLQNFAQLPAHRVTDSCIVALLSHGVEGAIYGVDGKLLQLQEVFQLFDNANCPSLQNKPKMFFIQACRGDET
Chain of Caspase-2 (Homo sapiens) (P42575 334-452 limits assumed): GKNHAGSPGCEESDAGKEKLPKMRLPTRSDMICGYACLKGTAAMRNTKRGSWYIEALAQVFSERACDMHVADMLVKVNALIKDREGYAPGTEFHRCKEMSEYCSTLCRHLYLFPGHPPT
Chain of Matrilysin (Homo sapiens) (P09237 whole entry): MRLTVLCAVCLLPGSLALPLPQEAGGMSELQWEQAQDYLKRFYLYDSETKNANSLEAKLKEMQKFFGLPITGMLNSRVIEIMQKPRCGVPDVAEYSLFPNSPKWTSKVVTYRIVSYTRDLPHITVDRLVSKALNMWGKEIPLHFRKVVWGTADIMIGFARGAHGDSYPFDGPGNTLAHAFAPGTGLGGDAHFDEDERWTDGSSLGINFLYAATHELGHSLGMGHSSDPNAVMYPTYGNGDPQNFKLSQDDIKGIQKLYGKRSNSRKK
Chain of Caspase-6 (Homo sapiens) (P55212 24-179 limits assumed): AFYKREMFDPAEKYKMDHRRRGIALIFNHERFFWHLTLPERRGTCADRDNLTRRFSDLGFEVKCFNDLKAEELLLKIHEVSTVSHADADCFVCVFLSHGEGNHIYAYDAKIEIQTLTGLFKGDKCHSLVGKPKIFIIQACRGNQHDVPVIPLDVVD
Chain of Caspase-6 (Homo sapiens) (P55212 194-293 limits assumed): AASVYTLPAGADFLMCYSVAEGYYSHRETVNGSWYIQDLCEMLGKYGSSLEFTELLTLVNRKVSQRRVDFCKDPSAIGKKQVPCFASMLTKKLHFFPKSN
Chain of Procathepsin L (Homo sapiens) (P07711 114-333 limits assumed): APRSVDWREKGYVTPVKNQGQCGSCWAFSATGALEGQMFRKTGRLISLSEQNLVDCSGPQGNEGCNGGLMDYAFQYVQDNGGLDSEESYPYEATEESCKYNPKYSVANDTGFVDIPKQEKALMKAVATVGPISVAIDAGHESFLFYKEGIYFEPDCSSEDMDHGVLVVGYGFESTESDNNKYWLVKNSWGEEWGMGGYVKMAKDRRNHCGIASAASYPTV

With CNC(=O)[C@@H](NC(=O)c1ccc(-c2ccc(CSc3nc4c(c(=O)[nH]3)CCC4)c(F)c2)o1)C(C)C the inhibition (Caspase-5 (Homo sapiens)) was 0%, the inhibition [1] was 0% and the inhibition [2] was -8%. The inhibition [3] was 7%, the inhibition [4] was 0% and the inhibition [5] was 2%. It also gave an inhibition [6] of 1%, an inhibition [7] of -3% and an inhibition [8] of 4%. For the same molecule, the inhibition [9] was 0%, the inhibition (Caspase-6 (Homo sapiens)) was 0% and the inhibition [10] was 0%. For the same molecule, the inhibition (Furin (Homo sapiens)) was 0%, the inhibition (Caspase-2 (Homo sapiens)) was 0% and the inhibition [11] was 0%. For the same molecule, the inhibition [12] was 2%, the inhibition (Caspase-3 (Homo sapiens)) was 0% and the inhibition [13] was 0%. For the same molecule, the inhibition [14] was 0%, the inhibition (Caspase-1 (Homo sapiens)) was 0% and the inhibition [15] was -6%. The inhibition (Caspase-7 (Homo sapiens)) was 8%.
With O=c1[nH]c(SCc2ccc(-c3ccc(S(=O)(=O)NCCO)cc3)cc2)nc2c1CCC2 the IC50 [16] was greater than 5 µM, the IC50 [17] was greater than 10 µM and the IC50 (Neutrophil collagenase [18]) was greater than 5 µM. For the same molecule, the IC50 [19] was greater than 10 µM.
In the case of CC(C)[C@@H](NS(=O)(=O)c1ccc(-c2ccc(CSc3nc4c(c(=O)[nH]3)CCC4)cc2)cc1)C(=O)O, the IC50 (Collagenase 3 [20]) is reported as 7 nM.
In the case of CNC(=O)[C@@H](NC(=O)c1ccc(-c2ccc(CSc3nc4c(c(=O)[nH]3)CCC4)cc2)o1)C(C)C, the inhibition (Neutrophil collagenase [21]) is reported as “Active”, the inhibition [22] is reported as “Active” and the IC50 (Collagenase 3 [20]) is reported as 9.4 nM.
NCCNS(=O)(=O)c1ccc(-c2ccc(CSc3nc4c(c(=O)[nH]3)CCC4)cc2)cc1 showed an inhibition (Caspase-5 (Homo sapiens)) of 0%, an inhibition [1] of 7% and an inhibition [2] of -3%. For the same molecule, the inhibition [3] was 9%, the inhibition [4] was 0% and the inhibition [5] was 0%. For the same molecule, the inhibition [6] was 3%, the inhibition [7] was 4% and the inhibition [8] was 7%. For the same molecule, the inhibition [9] was 3%, the inhibition (Caspase-6 (Homo sapiens)) was 0% and the inhibition [10] was 3%. The inhibition (Furin (Homo sapiens)) was 0%, the inhibition (Caspase-2 (Homo sapiens)) was 0% and the inhibition [11] was 1%. For the same molecule, the inhibition [12] was 12%, the inhibition (Caspase-3 (Homo sapiens)) was 0% and the inhibition [13] was 0%. The inhibition [14] was 1%, the inhibition (Caspase-1 (Homo sapiens)) was 1% and the inhibition [15] was 3%. It also gave an inhibition (Caspase-7 (Homo sapiens)) of 1%.
With CNC(=O)[C@H](NC(=O)c1ccc(-c2ccc(CSc3nc4c(c(=O)[nH]3)CCC4)cc2)o1)C(C)C the IC50 (Collagenase 3 [20]) was 356 nM.
Cc1ccc(CSc2nc(O)c3c(n2)CCC3)cc1 showed a Ki (Collagenase 3 [23]) of 800 nM.
